2 compounds from BindingDB's records for doi:10.1021/jm960868t (Organix, 1997) can be followed below.

This experiment addresses Sodium-dependent dopamine transporter (Macaca fascicularis, UniProt Q9GJT6). As to the kind of experiment: Inhibition of [3H]WIN-35428 binding to dopamine transporter using of Cynomolgus monkey caudate-putamen. An outline of the steps: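 Caudate-putamen membranes (washed in 50 mM Tris-HCl pH 7.4, 3800g spins) incubated at 4 mg original wet tissue/mL with 0.3 nM [3H]WIN35,428 and 7–14 competitor concentrations in 50 mM Tris-HCl/100 mM NaCl pH 7.4, 2 h at 0–4 °C. Filtered on BSA-soaked GF/B filters, scintillation counting. Nonspecific binding defined with 30 μM (–)-cocaine. IC50 computed by EBDA; independent experiments in triplicate.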

Sodium-dependent dopamine transporter, sequence (Q9GJT6 whole entry): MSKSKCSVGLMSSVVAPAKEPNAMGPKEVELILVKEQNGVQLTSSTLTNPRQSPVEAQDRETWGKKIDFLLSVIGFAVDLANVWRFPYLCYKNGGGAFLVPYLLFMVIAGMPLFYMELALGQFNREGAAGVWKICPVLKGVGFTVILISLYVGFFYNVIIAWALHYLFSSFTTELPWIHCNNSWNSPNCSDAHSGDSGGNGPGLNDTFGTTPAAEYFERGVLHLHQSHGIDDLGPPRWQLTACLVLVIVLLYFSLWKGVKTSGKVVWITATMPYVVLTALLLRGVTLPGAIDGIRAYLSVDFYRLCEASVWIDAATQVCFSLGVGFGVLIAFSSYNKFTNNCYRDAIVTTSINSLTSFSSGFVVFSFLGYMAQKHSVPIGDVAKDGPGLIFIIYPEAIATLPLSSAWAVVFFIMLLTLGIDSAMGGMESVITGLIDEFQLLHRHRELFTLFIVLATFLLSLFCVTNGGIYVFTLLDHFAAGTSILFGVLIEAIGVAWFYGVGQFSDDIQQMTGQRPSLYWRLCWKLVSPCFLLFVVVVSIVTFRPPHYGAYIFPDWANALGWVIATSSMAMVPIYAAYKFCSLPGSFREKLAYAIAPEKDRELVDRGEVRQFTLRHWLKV

For the compound `COC(=O)[C@@H]1C2CCC(C[C@@H]1OC(c1ccc(F)cc1)c1ccc(F)cc1)N2CCCN1CC[S][Re]2(=[O])[S]CC[N]2C(=O)C1` (some centres not stated), the IC50 was determined as 343 nM.

Consider `COC(=O)C1C(c2ccc(Cl)c(Cl)c2)CC2CCC1N2CCC[N+]12CC[S][Re]13(=[O])[S]CC[N]3C(=O)C2` (stereo not drawn) [[N-[2-[(3'-N'-Propyl-3''beta-(3,4-dichlorophenyl)tropane-2''beta-carboxylic acid methyl ester)(2-mercaptoethyl)amino]acetyl]-2-aminoethanethiolato]rhenium(V) oxide], for which the IC50 stood at 37.2 nM.
